Laboratory results as given in ChEMBL document CHEMBL3860087, “New Broad-Spectrum Antibacterial Amphiphilic Aminoglycosides Active against Resistant Bacteria: From Neamine Derivatives to Smaller Neosamine Analogues” (J Med Chem, 2016).
Converted amounts (≈) assume the structure as drawn.

Columns and labels:
[1] = system: Staphylococcus aureus; assay: Antibacterial activity against healthcare-acquired methicillin-resistant Staphylococcus aureus ATCC 33592 by microdilution method; assay type: functional
Outline: (§1)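 Broth microdilution per CLSI in cation-adjusted Mueller–Hinton broth. Strains were grown overnight at 37 °C on trypticase soy agar, and a fresh culture was used. Starting inoculum was 10^6 cells.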

[2] = Cytotoxicity against mouse J774 cells assessed as cell viability at 10 uM after 24 hrs by MTT assay relative to control; assay type: toxicity, cell-based; settings: J774 cells, read-out: Activity
Outline: (§2)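 Murine J774 macrophages exposed 24 h to 10 or 30 μM compound, then 1 h with 0.2 mg/mL MTT; reaction stopped with DMSO, OD read at 570 nm as metabolic-activity viability. Number of independent experiments given per value.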

[3] = system: Escherichia coli; assay: Antibacterial activity against ANT2''-IA expressing Escherichia coli L8058.1 by microdilution method; assay type: functional
Outline: (§3)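 Strains grown overnight at 37 °C on trypticase soy agar; MIC by broth microdilution from fresh culture in cation-adjusted Mueller–Hinton broth, starting inoculum 10^6 cells, following CLSI recommendations.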

[4] = system: Acinetobacter lwoffii; assay: Antibacterial activity against APH3'-VIA expressing Acinetobacter lwoffii AI.88-483 by microdilution method; assay type: functional; outline: as §3
[5] = system: Escherichia coli; assay: microbe, parasite or virus in culture; settings: ATCC 25922
[6] = Cytotoxicity against mouse J774 cells assessed as cell viability at 30 uM after 24 hrs by MTT assay relative to control; assay type: toxicity, cell-based; settings: J774 cells, read-out: Activity; outline: as §2
[7] = system: Pseudomonas aeruginosa; assay: Antibacterial activity against MexXY expressing Pseudomonas aeruginosa PA22 by microdilution method; assay type: functional; outline: as §3
[8] = system: Escherichia coli; assay: Antibacterial activity against AAC6'-IB expressing Escherichia coli PAZ505H8101 by microdilution method; assay type: functional; outline: as §3
[9] = system: Staphylococcus aureus; assay: Antibacterial activity against Staphylococcus aureus ATCC 25923 by microdilution method; assay type: functional; outline: as §1
[10] = system: Staphylococcus aureus; assay: Antibacterial activity against NorA expressing Staphylococcus aureus 1 by microdilution method
[11] = system: Pseudomonas aeruginosa; assay: Antibacterial activity against AAC6'-2A expressing Pseudomonas aeruginosa F03 by microdilution method; assay type: functional; outline: as §3
[12] = system: Klebsiella pneumoniae; assay: Antibacterial activity against Klebsiella pneumoniae ATCC 700603 by microdilution method; assay type: functional; outline: as §3
[13] = system: Pseudomonas aeruginosa; assay: Antibacterial activity against triABC deficient Pseudomonas aeruginosa PA406 by microdilution method; assay type: functional; outline: as §3
[14] = system: Acinetobacter lwoffii; assay: Antibacterial activity against Acinetobacter lwoffii ATCC 17925 by microdilution method; assay type: functional; outline: as §3
[15] = system: Pseudomonas aeruginosa; assay: Antibacterial activity against Pseudomonas aeruginosa ATCC 27853 by microdilution method; assay type: functional; outline: as §3

CCCCCCCCCO[C@@H]1[C@@H](N)[C@@H](OCC(O)CO)O[C@H](CN)[C@H]1OCCCCCCCCC (mixture of isomers)
MIC [1]: 2 µg/mL | viability at 24 h, 10 µM [2]: 89.7% | MIC [3]: 8 µg/mL | MIC [4]: 8 µg/mL | MIC [5]: 8 µg/mL | viability at 24 h, 30 µM [6]: 8.8% | MIC [7]: 64 µg/mL | MIC [8]: 16 µg/mL | MIC [9]: 2 µg/mL | MIC [10]: 2 µg/mL | MIC [11]: 64 µg/mL | MIC [12]: 64 µg/mL | MIC [13]: 64 µg/mL | MIC [14]: 1 µg/mL | MIC [15]: 64 µg/mL

CCCCCCCCCO[C@@H]1[C@@H](N)[C@@H](OCC(O)CNCCN)O[C@H](CN)[C@H]1OCCCCCCCCC (mixture of isomers)
MIC [1]: 2 µg/mL | viability at 24 h, 10 µM [2]: 87.5% | MIC [3]: 4 to 8 µg/mL | MIC [4]: 16 to 32 µg/mL | MIC [5]: 8 µg/mL | viability at 24 h, 30 µM [6]: 53% | MIC [7]: 4 to 8 µg/mL | MIC [8]: 4 to 8 µg/mL | MIC [9]: 2 µg/mL | MIC [10]: 2 µg/mL | MIC [11]: 4 to 8 µg/mL | MIC [12]: 8 to 16 µg/mL | MIC [13]: 8 µg/mL | MIC [14]: 2 µg/mL | MIC [15]: 8 µg/mL

GENTAMICIN
MIC [1]: 1 µg/mL | MIC [3]: 64 µg/mL | MIC [4]: 2 µg/mL | MIC [7]: 4 µg/mL | MIC [8]: 1 µg/mL | MIC [9]: 0.25 to 0.5 µg/mL | MIC [11]: > 128 µg/mL | MIC [12]: 4 to 8 µg/mL | MIC [13]: < 0.25 µg/mL | MIC [14]: < 0.25 µg/mL | MIC [15]: 1 µg/mL

NCC[C@H](O)C(=O)N[C@@H]1C[C@H](N)[C@@H](O[C@H]2O[C@H](CN)[C@@H](O)[C@H](O)[C@H]2O)[C@H](O)[C@H]1O[C@H]1O[C@H](CO)[C@@H](O)[C@H](N)[C@H]1O [AMIKACIN]
MIC [1]: 8 to 16 µg/mL (≈ 13.7 to 27.3 µM) | viability at 24 h, 10 µM [2]: 81.2% | MIC [3]: 2 µg/mL (≈ 3.42 µM) | MIC [4]: 128 µg/mL (≈ 219 µM) | MIC [5]: 4 µg/mL (≈ 6.83 µM) | viability at 24 h, 30 µM [6]: 92% | MIC [7]: 8 µg/mL (≈ 13.7 µM) | MIC [8]: 64 µg/mL (≈ 109 µM) | MIC [9]: 4 µg/mL (≈ 6.83 µM) | MIC [10]: 2 µg/mL (≈ 3.42 µM) | MIC [11]: 8 µg/mL (≈ 13.7 µM) | MIC [12]: 1 µg/mL (≈ 1.71 µM) | MIC [13]: 1 µg/mL (≈ 1.71 µM) | MIC [14]: < 0.25 µg/mL | MIC [15]: 2 to 4 µg/mL (≈ 3.42 to 6.83 µM)

NC[C@H]1O[C@H](O[C@H]2[C@H](O)[C@@H](O[C@H]3O[C@H](CO)[C@@H](O)[C@H](N)[C@H]3O)[C@H](N)C[C@@H]2N)[C@H](N)C[C@@H]1O [TOBRAMYCIN]
MIC [1]: 64 µg/mL (≈ 137 µM) | viability at 24 h, 10 µM [2]: 99.7% | MIC [3]: 64 µg/mL (≈ 137 µM) | MIC [4]: 0.5 to 1 µg/mL (≈ 1.07 to 2.14 µM) | MIC [5]: 1 µg/mL (≈ 2.14 µM) | viability at 24 h, 30 µM [6]: 83.2% | MIC [7]: 0.5 µg/mL (≈ 1.07 µM) | MIC [8]: 32 µg/mL (≈ 68.4 µM) | MIC [9]: 0.25 µg/mL (≈ 0.535 µM) | MIC [10]: 0.5 µg/mL (≈ 1.07 µM) | MIC [11]: 128 µg/mL (≈ 274 µM) | MIC [12]: 4 to 8 µg/mL (≈ 8.56 to 17.1 µM) | MIC [13]: < 0.25 µg/mL | MIC [14]: < 0.25 µg/mL | MIC [15]: < 0.25 µg/mL

NC[C@H]1O[C@H](O[C@H]2[C@H](O)[C@@H](OCc3ccc4ccccc4c3)[C@H](N)C[C@@H]2N)[C@H](N)[C@@H](OCc2ccc3ccccc3c2)[C@@H]1O
MIC [1]: 8 to 16 µg/mL (≈ 13.3 to 26.5 µM) | viability at 24 h, 10 µM [2]: 86% | MIC [3]: 64 to 128 µg/mL (≈ 106 to 212 µM) | MIC [4]: 128 µg/mL (≈ 212 µM) | MIC [5]: 32 to 64 µg/mL (≈ 53.1 to 106 µM) | viability at 24 h, 30 µM [6]: 75.9% | MIC [7]: > 128 µg/mL | MIC [8]: 32 µg/mL (≈ 53.1 µM) | MIC [9]: 8 µg/mL (≈ 13.3 µM) | MIC [10]: 4 to 8 µg/mL (≈ 6.64 to 13.3 µM) | MIC [11]: 64 to 128 µg/mL (≈ 106 to 212 µM) | MIC [12]: 128 µg/mL (≈ 212 µM) | MIC [13]: 2 to 4 µg/mL (≈ 3.32 to 6.64 µM) | MIC [14]: 4 to 8 µg/mL (≈ 6.64 to 13.3 µM) | MIC [15]: 64 to 128 µg/mL (≈ 106 to 212 µM)

CCCCCCCCCO[C@@H]1[C@@H](N)[C@@H](OCC(O)CNCCO)O[C@H](CN)[C@H]1OCCCCCCCCC (mixture of isomers)
MIC [1]: 1 to 2 µg/mL | viability at 24 h, 10 µM [2]: 99.1% | MIC [3]: 4 to 8 µg/mL | MIC [4]: 4 to 8 µg/mL | MIC [5]: 4 to 8 µg/mL | viability at 24 h, 30 µM [6]: 10.1% | MIC [7]: 8 µg/mL | MIC [8]: 8 µg/mL | MIC [9]: 4 µg/mL | MIC [10]: 1 to 2 µg/mL | MIC [11]: 8 µg/mL | MIC [12]: 8 µg/mL | MIC [13]: 8 µg/mL | MIC [14]: 2 µg/mL | MIC [15]: 8 µg/mL

NC[C@@H]1O[C@H](O[C@H]2[C@@H](O)[C@H](O[C@@H]3[C@@H](O)[C@H](N)C[C@H](N)[C@H]3O[C@H]3O[C@H](CN)[C@@H](O)[C@H](O)[C@H]3N)O[C@@H]2CO)[C@H](N)[C@@H](O)[C@@H]1O [FRAMYCETIN]
MIC [1]: > 128 µg/mL | viability at 24 h, 10 µM [2]: 87.3% | MIC [3]: 1 µg/mL (≈ 1.63 µM) | MIC [4]: 64 to 128 µg/mL (≈ 104 to 208 µM) | MIC [5]: 2 µg/mL (≈ 3.25 µM) | viability at 24 h, 30 µM [6]: 69.8% | MIC [7]: 32 to 64 µg/mL (≈ 52.1 to 104 µM) | MIC [8]: 4 µg/mL (≈ 6.51 µM) | MIC [9]: 1 to 2 µg/mL (≈ 1.63 to 3.25 µM) | MIC [10]: 0.5 µg/mL (≈ 0.813 µM) | MIC [11]: 128 µg/mL (≈ 208 µM) | MIC [12]: 4 to 8 µg/mL (≈ 6.51 to 13 µM) | MIC [13]: 2 µg/mL (≈ 3.25 µM) | MIC [14]: < 0.25 µg/mL | MIC [15]: 64 µg/mL (≈ 104 µM)

CCCCCCCCCO[C@@H]1[C@@H](N)[C@@H](OC[C@@H](O)CN)O[C@H](CN)[C@H]1OCCCCCCCCC
MIC [1]: 2 µg/mL (≈ 3.97 µM) | viability at 24 h, 10 µM [2]: 85.1% | MIC [3]: 4 to 8 µg/mL (≈ 7.94 to 15.9 µM) | MIC [4]: 4 µg/mL (≈ 7.94 µM) | MIC [5]: 4 µg/mL (≈ 7.94 µM) | viability at 24 h, 30 µM [6]: 7.2% | MIC [7]: 8 µg/mL (≈ 15.9 µM) | MIC [8]: 4 µg/mL (≈ 7.94 µM) | MIC [9]: 2 µg/mL (≈ 3.97 µM) | MIC [10]: 1 µg/mL (≈ 1.99 µM) | MIC [11]: 8 µg/mL (≈ 15.9 µM) | MIC [12]: 8 µg/mL (≈ 15.9 µM) | MIC [13]: 4 to 8 µg/mL (≈ 7.94 to 15.9 µM) | MIC [14]: 2 µg/mL (≈ 3.97 µM) | MIC [15]: 4 to 8 µg/mL (≈ 7.94 to 15.9 µM)

NC[C@H]1O[C@H](O[C@H]2[C@H](O)[C@@H](O)[C@H](N)C[C@@H]2N)[C@H](N)[C@@H](OCc2ccc3ccccc3c2)[C@@H]1OCc1ccc2ccccc2c1
MIC [1]: 4 to 8 µg/mL (≈ 6.64 to 13.3 µM) | viability at 24 h, 10 µM [2]: 79.1% | MIC [3]: 16 to 32 µg/mL (≈ 26.5 to 53.1 µM) | MIC [4]: > 128 µg/mL | MIC [5]: 16 to 32 µg/mL (≈ 26.5 to 53.1 µM) | MIC [7]: 128 µg/mL (≈ 212 µM) | MIC [8]: 8 to 16 µg/mL (≈ 13.3 to 26.5 µM) | MIC [9]: 2 to 4 µg/mL (≈ 3.32 to 6.64 µM) | MIC [10]: 2 to 4 µg/mL (≈ 3.32 to 6.64 µM) | MIC [11]: 128 µg/mL (≈ 212 µM) | MIC [12]: > 128 µg/mL | MIC [13]: 2 to 4 µg/mL (≈ 3.32 to 6.64 µM) | MIC [14]: 4 µg/mL (≈ 6.64 µM) | MIC [15]: 16 µg/mL (≈ 26.5 µM)
